ChEMBL document CHEMBL1131375, “2-amino-4H-3,1-benzoxazin-4-ones as inhibitors of C1r serine protease” (J Med Chem, 1998)

Legend:
[1] = target: T1, Complement C1r subcomponent (Homo sapiens, UniProt P00736)
T1 sequence (P00736 whole entry): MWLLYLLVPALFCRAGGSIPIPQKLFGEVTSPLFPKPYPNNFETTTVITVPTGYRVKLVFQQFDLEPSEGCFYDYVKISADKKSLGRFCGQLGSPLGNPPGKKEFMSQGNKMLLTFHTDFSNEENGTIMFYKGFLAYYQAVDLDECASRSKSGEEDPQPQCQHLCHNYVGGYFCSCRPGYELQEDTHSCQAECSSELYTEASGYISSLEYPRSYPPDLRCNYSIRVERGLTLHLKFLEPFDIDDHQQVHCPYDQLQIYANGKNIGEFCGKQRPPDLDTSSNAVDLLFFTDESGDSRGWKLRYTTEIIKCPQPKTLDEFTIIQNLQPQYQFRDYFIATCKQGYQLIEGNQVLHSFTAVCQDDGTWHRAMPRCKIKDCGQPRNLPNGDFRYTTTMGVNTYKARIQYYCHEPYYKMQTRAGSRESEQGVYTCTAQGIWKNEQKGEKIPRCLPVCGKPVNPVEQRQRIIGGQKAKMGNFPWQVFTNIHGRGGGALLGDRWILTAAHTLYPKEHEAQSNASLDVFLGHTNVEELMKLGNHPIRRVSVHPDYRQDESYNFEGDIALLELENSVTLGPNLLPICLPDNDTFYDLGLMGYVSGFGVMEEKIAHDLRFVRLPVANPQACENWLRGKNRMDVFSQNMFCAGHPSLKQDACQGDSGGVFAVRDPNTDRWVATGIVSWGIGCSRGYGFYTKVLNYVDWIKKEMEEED

[2] = target: T1, Complement C1r subcomponent; test: 50% inhibition of human C1r serine protease after 60 mins using Cbz-Gly-Arg-S-Bzl as substrate
In short: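 Compound (DMSO) preincubated 60 min at room temperature in 150 mM Tris pH 7.5, then substrate (1.5 mM stock Cbz-Gly-Arg-S-Bzl in DMSO/H2O 3:7), DTNB (0.75 mM stock) and purified human C1r (20 μg/mL stock, 10 mM Tris pH 7.4) added. Read kinetically at 405 nm after 30 s; no-enzyme background wells; triplicates per concentration; IC50 reported.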

[3] = The compound was examined in a functional assay using erythrocyte hemolysis as a functional end point of complement inhibition.; set-up: species or system Ovis aries; concentration or dose not given beside the values
In short: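 Compound added to standardized antibody-sensitized sheep erythrocyte suspension (commercial complement kit), incubated 60 min at 25 °C, centrifuged; supernatant absorbance read at 405 nm. Expressed as percent of control at 200 μM.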

Serine protease 1 [4] = target: T2, Serine protease 1 (Bos taurus, UniProt P00760); test: Concentration of compound required to inhibit 50% trypsin derived from bovine pancreas
T2 sequence (P00760 whole entry): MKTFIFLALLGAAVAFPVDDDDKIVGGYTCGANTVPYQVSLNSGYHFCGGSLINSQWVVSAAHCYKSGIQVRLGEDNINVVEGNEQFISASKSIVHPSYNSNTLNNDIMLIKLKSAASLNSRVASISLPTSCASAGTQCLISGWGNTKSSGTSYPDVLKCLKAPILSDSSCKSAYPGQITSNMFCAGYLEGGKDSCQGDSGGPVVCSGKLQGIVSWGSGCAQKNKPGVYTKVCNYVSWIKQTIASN
In short: (§1)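 Bovine pancreatic trypsin (1.25 μg) with casein 0.5 mg/mL, 20 mM dithiothreitol, 50 mM Tris-HCl pH 7.4, at various inhibitor concentrations; 60 min, 25 °C caseinolysis, colorimetric development, absorbance 595 nm. IC50 from percent inhibition versus log [inhibitor]; mean of two to four determinations, ranges within 20%.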

Serine protease 1 [5] = target: T2, Serine protease 1; test: The compound was evaluated to inhibit trypsin and is expressed in IC50 (The concentration required to inhibit 50% of the enzyme).
In short: as §1

Row | SMILES | IC50 [1] [µM] | IC50 [2] [µM] | other results
1 | O=c1oc(NCCc2ccccc2I)nc2ccccc12 | > 62.5 | – | –
2 | O=c1oc(Nc2ccccc2Cl)nc2ccccc12 | – | 8 | –
3 | O=c1oc(Nc2ccccc2I)nc2cc([N+](=O)[O-])ccc12 | 0.8 | 7.8 | Hemolysis (% of control) [3]: 126%; IC50 (Serine protease 1 [4]): > 100 µM
4 | COc1cc2nc(Nc3ccccc3I)oc(=O)c2cc1OC | 47 | 47 | –
5 | Cc1ccc2c(=O)oc(Nc3ccccc3Cl)nc2c1 | – | 0.9 | –
6 | O=c1oc(Nc2ccccc2I)nc2ccc(Cl)cc12 | – | > 62.5 | –
7 | Cc1ccc2c(=O)oc(Nc3ccccc3I)nc2c1 | – | 1.5 | Hemolysis (% of control) [3]: 114%; IC50 (Serine protease 1 [4]): > 100 µM
8 | O=c1oc(Nc2c(Cl)cccc2Cl)nc2ccccc12 | 0.9 | 0.9 | –
9 | O=c1oc(Nc2ccccc2OC(F)(F)F)nc2ccccc12 | – | > 62.5 | –
10 | CN(C)c1ccc2c(=O)oc(Nc3ccccc3I)nc2c1 | > 62.5 | – | –
11 | COc1ccc2c(=O)oc(Nc3ccccc3I)nc2c1 | > 62.5 | – | –
12 | O=c1oc(Nc2ccccc2I)nc2cc(C(F)(F)F)ccc12 | – | 4 | Hemolysis (% of control) [3]: 146%; IC50 (Serine protease 1 [4]): > 100 µM
13 | Cc1ccc2nc(Nc3ccccc3I)oc(=O)c2c1 | > 62.5 | – | –
14 | O=c1oc(-c2ccccc2I)nc2ccccc12 | – | – | Hemolysis (% of control) [3]: 61%; IC50 (Serine protease 1 [4]): 15.3 µM
15 | O=c1oc(Nc2ccccc2I)nc2cc(C3CCCCC3)ccc12 | > 62.5 | – | –
16 | CC(C)c1ccc2c(=O)oc(Nc3ccccc3I)nc2c1 | > 62.5 | – | –
17 | Cc1ccccc1Nc1nc2ccccc2c(=O)o1 | – | 38 | –
18 | O=c1oc(Nc2ccccc2I)nc2cc(Cl)ccc12 | – | 0.9 | –
19 | O=c1oc(Nc2ccccc2I)nc2cc(F)ccc12 | 1.7 | 2.8 | IC50 (Serine protease 1 [4]): > 100 µM
20 | O=c1oc(Nc2c(Cl)cccc2Cl)nc2cc(C(F)(F)F)ccc12 | 1.5 | 4.2 | Hemolysis (% of control) [3]: 120%; IC50 (Serine protease 1 [4]): 87.1 µM
21 | O=c1oc(Nc2ccccc2Cl)nc2cc([N+](=O)[O-])ccc12 | – | > 62.5 | –
22 | O=c1oc(Nc2ccccc2I)nc2cc(Cl)c(Cl)cc12 | – | > 62.5 | –

Row | SMILES | IC50 [1] [µM] | IC50 [2] [µM] | other results
23 | O=c1oc(Nc2c(Cl)cccc2Cl)nc2cc(Cl)ccc12 | – | 0.9 | –
24 | CNc1nc2ccccc2c(=O)o1 | > 62.5 | – | –
25 | O=c1oc(Nc2ccccc2I)nc2cc(F)c(F)cc12 | – | > 62.5 | –
26 | Cc1cccc2nc(NC(C)C)oc(=O)c12 | > 62.5 | – | –
27 | COc1ccc2nc(Nc3ccccc3I)oc(=O)c2c1 | – | > 62.5 | –
28 | CN(c1nc2ccccc2c(=O)o1)c1ccccc1I | – | 16.6 | Hemolysis (% of control) [3]: 72%; IC50 (Serine protease 1 [4]): 4.5 µM
29 | O=c1oc(Nc2ccccc2I)nc2cc3ccccc3cc12 | 0.2 | 16.6 | –
30 | O=c1oc(NCc2ccccc2I)nc2ccccc12 | > 62.6 | – | –
31 | Nc1nc2ccccc2c(=O)o1 | > 62.5 | – | –
32 | Cc1cccc(C)c1Nc1nc2ccccc2c(=O)o1 | > 62.5 | – | –
33 | O=c1oc(Nc2ccccc2Cl)nc2cc(Cl)c(Cl)cc12 | – | > 62.5 | –
34 | O=c1oc(Nc2ccccc2I)nc2cc(Cl)cc(Cl)c12 | > 62.5 | – | –
35 | O=c1oc(Nc2ccccc2Br)nc2ccccc12 | – | 15.2 | IC50 (Serine protease 1 [4]): > 100 µM
36 | O=c1oc(Nc2ccccc2Cl)nc2cc(Cl)ccc12 | 0.8 | 0.8 | Hemolysis (% of control) [3]: 138%; IC50 (Serine protease 1 [4]): > 100 µM
37 | O=c1oc(Nc2cc(Cl)ccc2Cl)nc2ccccc12 | 2 | 2 | Hemolysis (% of control) [3]: 131%; IC50 (Serine protease 1 [4]): > 100 µM
38 | CSc1ccccc1Nc1nc2ccccc2c(=O)o1 | > 62.5 | – | –
39 | CCN(c1nc2ccccc2c(=O)o1)c1ccccc1I | > 62.5 | – | –
40 | Cc1cccc2nc(Nc3ccccc3I)oc(=O)c12 | > 62.5 | – | –
41 | O=c1oc(Nc2ccccc2I)nc2ccccc12 | – | 14.7 | –
42 | O=c1oc(Nc2ccccc2I)nc2cccc(Cl)c12 | – | > 62.5 | –
43 | N=C(N)c1ccc2cc(OC(=O)c3ccc(N=C(N)N)cc3)ccc2c1 [NAFAMOSTAT] | – | – | IC50 (Serine protease 1 [5]): 0.017 µM
